Source: ChEMBL document CHEMBL2057189, “Functional characterization of recombinant hyoscyamine 6β-hydroxylase from Atropa belladonna” (Bioorg Med Chem, 2012)
Activity calls are given as the source filed them. The calls are words filed in the database; no cut-off is given here.

Legend:
Atropa belladonna [1] = test: Activity at Atropa belladonna recombinant hycosamine 6beta-hydroxylase expressed in Escherichia coli assessed as hydroxylated product formation at 0.2 mM after 1 hr by ESI-MS analysis
Method in brief: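 Ni-NTA-purified His-tagged AbH6H, E. coli-expressed. Analogue at 0.2 mM final replaced (−)-hyoscyamine in 50 mM Tris/HCl pH 7.6 with 0.4 mM FeSO4, 4 mM sodium ascorbate, 1 mM 2-oxoglutaric acid and 2 mg/mL catalase at 34 °C. The reaction was quenched with saturated Na2CO3 (pH ~9.5) and extracted with EtOAc. Conversion to products was checked by ESI-MS.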

Atropa belladonna [2] = test: Inhibition of Atropa belladonna recombinant hycosamine 6beta-hydroxylase expressed in Escherichia coli using hyoscyamine as substrate assessed as inhibition of hydroxylated product formation at 0.1 mM after 1 hr by HPLC analysis
Method in brief: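 Purified AbH6H was assayed in 50 mM Tris/HCl pH 7.6 with 0.4 mM FeSO4, 4 mM ascorbate, 1 mM 2-oxoglutarate, 2 mg/mL catalase and 0.2 mM (−)-hyoscyamine, plus 0.1 mM analogue, at 34 °C. After Na2CO3 quench and EtOAc extraction, 6β-hydroxyhyoscyamine was quantified by C18 HPLC (UV 210 nm, water/H3PO4–MeOH gradient). Inhibition was scored as reduced product formation.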

Atropa belladonna [3] = test: Activity at Atropa belladonna recombinant hycosamine 6beta-hydroxylase epoxidase activity expressed in Escherichia coli assessed as scopolamine formation at 0.2 mM after 1 hr by ESI-MS analysis
Method in brief: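 C-terminally His6-tagged A. belladonna H6H expressed in E. coli JM109 and Ni-NTA purified. Substrate (0.2 mM final) incubated at 34 °C in 50 mM Tris/HCl pH 7.6 with 0.4 mM FeSO4, 4 mM sodium ascorbate, 1 mM 2-oxoglutarate and 2 mg/mL catalase. Quenched with saturated Na2CO3 to pH ~9.5 and extracted with EtOAc. Products detected by ESI-MS.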

| SMILES | Activity (Atropa belladonna [1]) | inhibition (Atropa belladonna [2]) | Activity (Atropa belladonna [3]) |
| --- | --- | --- | --- |
| CN(C)c1ccc(CC(=O)O[C@H]2C[C@H]3CC[C@@H](C2)N3C)cc1 | Active |  |  |
| CN1CCC(OC(=O)Cc2ccccc2)CC1 | inactive | inactive |  |
| CN1[C@@H]2C=C[C@H]1C[C@@H](OC(=O)[C@H](CO)c1ccccc1)C2 | Active |  | Active |
| CN1C2CC[C@@H]1C[C@H](OC(=O)CCc1ccccc1)C2 (single isomer, unassigned) | inactive | inactive |  |
| CN1C2CC[C@@H]1C[C@H](OC(=O)c1ccccc1)C2 (single isomer, unassigned) | Active |  |  |
| C[N+]1(C)C2C[C@H](OC(=O)[C@H](CO)c3ccccc3)C[C@@H]1[C@H]1OC21 (single isomer, unassigned) | inactive | 7% |  |
| O=C(Cc1ccccc1)O[C@@H]1CC2CC[C@H](C1)O2 (single isomer, unassigned) | inactive | inactive |  |
